This passage reports inhibition results from PubChem BioAssay AID463079 (The Scripps Research Institute Molecular Screening Center, 2010).

Among all 330,000 compounds or so, about 2,000 (0.61%) were called active.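 Rule for the calls: active = inhibition above that plate's mean sample inhibition plus 3 SD (cut at about 26% in these data); inactive = the rest.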 Only a selection was taken, and actives are over-represented in it overall.

This test can be described thus: nonselective Gq signaling inhibition in CHO cells – cell-based, fluorescence, Fluo-8 calcium dye, counter-screen for OX1R antagonist project, primary screen (AID 463079).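 Note: 0% = ATP-challenged DMSO wells and 100% = DMSO wells without ATP.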 The following applies: parental CHO-K1, ATP-induced calcium, Fluo-8 fluorescence; at 5.6 µM; hits give high values. Put shortly:
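Material: Parental CHO cells | Reagent: ATP | Compound dosing: Single nominal dose of 5.6 µM per compound | Detection: Intracellular calcium via Fluo-8 no-wash fluorescent dye | Read-out: % inhibition of ATP-induced calcium mobilization | Benchmarks: Low control ATP plus DMSO, high control DMSO only | Replicates: Singlicate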
Take `Cc1cc(C)c(-c2c(O)c3ccccc3n(C)c2=O)c(C)c1`: the inhibition is -6.96% (inactive).

With `COc1ccc(S(=O)(=O)NCCCCOc2ccc(Cl)cc2)cc1`, the inhibition was 62.1% (active). Take `CCOC(=O)COn1c(=O)c(-c2ccc(OCC)cc2)[n+]([O-])c2ccccc21`: the inhibition was -6.3% (inactive).

On to `CC[C@]12c3[nH]c4cc(CCC(=O)N(C)C)ccc4c3CCN1C(=O)[C@@H](CC(=O)NCCCN(C)C)C[C@@H]2C(=O)N1CCN(C(=O)c2ccco2)CC1`, for which the inhibition is -12.2% (inactive).

With `CSc1nccc(NC(=O)c2ccc(C(C)(C)C)cc2)n1`, the inhibition was 33.6% (active). With `CN(C)C=NC(=O)c1cccn1-c1ncc(C(F)(F)F)cc1Cl`, the inhibition was 7.02% (inactive). With `CCCOC(=O)c1[nH]c2c(c1C)C(=O)CC(c1cc(OC)c(OC)c(OC)c1)C2` (stereo unspecified) the figure was 33.7% (active). The same measure for `CC[C@]1(C(=O)OC)[C@H]2C(=O)N(Cc3ccccc3)C(=O)[C@H]2[C@H]2CN=C(SCc3ccccc3)N21`: -23.1% (inactive); for `CCCC(C(=O)n1nc(C)cc1C)C(NS(=O)(=O)c1ccc(C)cc1)c1ccccc1` (stereo unspecified): 40.6% (active).

In the case of `O=C(c1cc(COc2ccc(F)c(F)c2)on1)N1CCOCC1`, the inhibition is -5.07% (inactive).

Take `O=C(CSc1ncn[nH]1)Nc1nc(-c2cccc([N+](=O)[O-])c2)cs1`: the inhibition is 29.9% (active). The same measure for `O=C(Nc1cccc(Br)c1)c1ccc2snnc2c1`: 17.8% (inactive); for `COc1ccc(NC(=O)CC2C(=O)OCC3CCCCN32)cc1Cl` (stereo unspecified): -17.2% (inactive). Consider `FC(F)(F)C1CCCN(c2nsc3ccccc23)C1` (stereo unspecified), for which the inhibition was 51.7% (active). Consider `CN(C)CCCNC(=S)N1CCN(c2nc(-c3ccccc3)cs2)CC1`, for which the inhibition was -5.41% (inactive).

Turning to `CCC(C(=O)Nc1ccc2c(c1)OCCO2)c1ccccc1` (stereo unspecified), the inhibition was -14.5% (inactive). The same measure for `CCOC(=O)C(Sc1ncc(C#N)c(N)n1)C(C)C` (stereo unspecified): -2.34% (inactive). The same measure for `COc1ccccc1NC(=O)/C=C/C(N)=O`: -0.46% (inactive); for `O=C(Cn1ccc2cc(S(=O)(=O)N3CCCC3)ccc21)NCc1ccccc1`: -3.13% (inactive).

Take `Cc1ccc(OCC(=O)Nc2ccccc2C(=O)NC2CC2)cc1`: the inhibition is -12.7% (inactive).

For the compound `Cn1c(Cc2cccc3ccccc23)nnc1SCC(=O)N1CCN(c2cccc(Cl)c2)CC1`, the inhibition was -6.75% (inactive).

On to `COc1ccc(S(=O)(=O)NCCCc2ccccc2)cc1`, for which the inhibition is 9.88% (inactive). Regarding `CC(C)Cc1cc(C(=O)NCCc2ccccc2)no1`, the inhibition was -2.04% (inactive). The same measure for `COCCOC(=O)c1[nH]c2c(c1C)C(=O)CC(c1ccc(OC)cc1)C2` (stereo unspecified): -15.7% (inactive); for `Cc1nc2ccccc2cc1OCc1ccc(F)cc1`: 54.1% (active); for `COc1ccc(N2CCN(c3ccc([N+](=O)[O-])cc3Cl)CC2)cc1`: 12% (inactive). The same measure for `N#Cc1ccc(Oc2ccc(C(F)(F)F)cc2NC(=O)c2ccc(F)cc2)cc1`: -13.8% (inactive); for `COc1cc2c(cc1OC)C(C(=O)NCc1ccco1)C1c3ccccc3CCN1C2=O` (stereo unspecified): -23.7% (inactive); for `CCOC(=O)Cn1c(-c2cccnc2Cl)nc2ccccc21`: 6.66% (inactive).

Consider `CCCC(C)C(=O)OCC(=O)Nc1c(Br)cc(C)cc1Br` (stereo unspecified), for which the inhibition is -8.47% (inactive). Regarding `Cc1nn(C)cc1/C=C1\CCC/C(=C\c2cn(C)nc2C)C1=O`, the inhibition is 1.91% (inactive).

As for `CC1(C)C2CCC1(C)C(OC(=O)c1ccc(O)cc1)C2` (stereo unspecified), the inhibition was 76.2% (active). As for `COC(=O)Cn1cc(/C=C/[N+](=O)[O-])c2ccccc21`, the inhibition was -9.14% (inactive). The same measure for `CC1(C)Oc2ccc(C(=O)N3CCOCC3)cc2N(CC(=O)Nc2ccccc2)C1=O`: -10.5% (inactive); for `CCCCCCCCCCOC(=O)Cn1c(COc2ccc(C)cc2)[n+](C)c2ccccc21`: 78.8% (active); for `O=C1CC(N2CCN(C(c3ccccc3)c3ccccc3)CC2)C(=O)N1` (stereo unspecified): -12.9% (inactive). With `Cc1ccc(S(=O)(=O)NC(=O)Nc2nc(-c3ccc(F)c(F)c3)cs2)cc1`, the inhibition was 13.3% (inactive). With `CC(C)(C)CN1C(=O)C(=O)NC[C@H]1Cc1cccc2ccccc12` the figure was -9.71% (inactive); with `N#C/C(=C/c1ccc(Cl)cc1)NC(=O)c1ccccc1`, 50.3% (active); with `Cc1ccc2cccc(O)c2[n+]1[O-]`, -4.21% (inactive). The same measure for `CCC(C(=O)Nc1ccc(C(C)C)cc1)c1ccccc1` (stereo unspecified): 54% (active). With `COc1ccc(N2CCN(C(=O)CCc3nc(-c4ccc(C)cc4)no3)CC2)cc1` the figure was -13.6% (inactive); with `CCOC(=O)N1CCN(C(=O)C2CCN(S(=O)(=O)c3cc(Cl)ccc3OCC)CC2)CC1`, -9.79% (inactive). With `O=S(=O)(NC1CC2CCC1C2)c1ccc(Cl)cc1` (stereo unspecified), the inhibition was -7.07% (inactive).

On to `CC(C)(C)c1ccc(/C=C/C(=O)Nc2ncccn2)cc1`, for which the inhibition is -20.1% (inactive).

Consider `CCC(C)(C)NC(=O)C1c2ccccc2Oc2ccccc21`, for which the inhibition was 41.2% (active). With `CC(=O)N1CCCc2cc(S(=O)(=O)N3CCCC(C(=O)N4CCN(c5cccc(Cl)c5)CC4)C3)ccc21` (stereo unspecified) the figure was 66.2% (active); with `CCc1ccccc1NC(=O)c1ccc2c(c1)CCN2S(C)(=O)=O`, -12.5% (inactive).

Consider `CC1CCCCN1CCCNC(=O)Cn1ncc2c([nH]c3ccccc32)c1=O` (stereo unspecified), for which the inhibition was -10.7% (inactive).

As to `CN(c1ccccc1)S(=O)(=O)c1cc(C(=O)N2CCN(c3ncccn3)CC2)ccc1Cl`, the inhibition was -18.9% (inactive). With `Cc1ccc([C@@H]2CC=C(C(=O)O)[C@H](c3cccc(Cl)c3)N2S(=O)(=O)c2ccc(C)cc2)cc1` the figure was -14.4% (inactive). The same measure for `COC(=O)Cn1c(=NC(=O)c2cc(OC)c(OC)c(OC)c2)sc2cc(OC)ccc21`: -4.35% (inactive); for `O=c1c2ccccc2nc2n1C(CSCc1ccccc1)CS2` (stereo unspecified): 2.02% (inactive). For `Cc1nnc(C)c2c(C)n(N)c(C)c12`, the inhibition is 4.12% (inactive). With `CCc1cccc(NC(=S)N(CCN(C)C)C2CCN(C(C)C)CC2)c1` the figure was 1.41% (inactive); with `CN(c1ccccc1)c1ccc(/C=c2\s/c(=C(/C#N)C(=O)C(C)(C)C)n(Cc3ccco3)c2=O)cc1`, 47.5% (active); with `CC(C)(C)c1ccc(SCCc2ccncc2)cc1`, 28.1% (inactive). The same measure for `CC1CCN(C(NC(=O)c2ccco2)C(=O)c2ccccc2)CC1` (stereo unspecified): -6.97% (inactive); for `CN1CCC(=NNC(=O)CN(c2cccc(Cl)c2)S(C)(=O)=O)CC1`: -9.11% (inactive). On to `CSc1sc(C)cc1C1C(C#N)=C(N)N(c2cccnc2)C2=C1C(=O)CCC2` (stereo unspecified), for which the inhibition was -13.3% (inactive). In the case of `COc1ccc(CCNC(=O)COc2ccc3c(c2)OCO3)cc1`, the inhibition is -4.78% (inactive). The same measure for `COC(=O)CNS(=O)(=O)c1ccc(OC)cc1`: 4.49% (inactive); for `NC(N)=N/N=C/c1ccc(OCc2ccc(Cl)cc2Cl)cc1`: 64.6% (active); for `O=C(COc1ccc(Cl)cc1)NC(=S)Nc1ccccc1N1CCOCC1`: -32% (inactive).

As to `COc1cc(/C(=C/c2ccccc2)c2ccccc2)c2c(c1)oc1ccccc12`, the inhibition was -12.8% (inactive). With `CCN(CC)C(=O)[C@H]1C[C@H](CC(=O)NCC23CC4CC(CC(C4)C2)C3)C(=O)N2CCc3c([nH]c4cc(CCC(=O)N(C)C)ccc34)[C@]12C` the figure was -25.6% (inactive). The same measure for `CCOC(=O)c1c(C)[nH]c(C(=O)COc2ccc3c(c2)OCO3)c1C`: 39.2% (active); for `Cc1ccc(S(=O)(=O)N2CCN(c3ncnc4ccccc34)CC2)cc1`: 0.84% (inactive). With `COc1ccc(NC(=O)c2ccccc2[N+](=O)[O-])cc1OC` the figure was -4.31% (inactive). Regarding `CC(=O)c1c(C)oc2ccc(NS(=O)(=O)c3ccccc3)cc12`, the inhibition is -0.19% (inactive). The same measure for `c1ccc2c(c1)OCC(CNc1ncnc3nc[nH]c13)O2` (stereo unspecified): 76% (active); for `CC(=O)Nc1ccc(S(=O)(=O)Oc2ccc(/C=N/N=C3/NC(=O)C(CC(=O)O)S3)cc2)cc1` (stereo unspecified): -3.01% (inactive); for `COc1cccc(-c2coc3cc4oc(=O)c(CC(=O)O)c(C)c4cc23)c1`: 1.98% (inactive).

On to `CCOC(=O)C1=C(c2ccccc2)N=C2SCC(=O)N2C1c1ccc(O)c(OC)c1` (stereo unspecified), for which the inhibition is -27.1% (inactive).

For `CSc1nsc(NC(=O)Nc2ccccc2)n1`, the inhibition was 18.8% (inactive). The same measure for `Cc1cccc(NC(=S)NCCc2ccc(F)cc2)c1C`: -8.34% (inactive); for `Cc1ccc(C(=O)OC2CCCN(C)C2)cc1` (stereo unspecified): -15% (inactive); for `O=C(Cc1c(F)cccc1Cl)Nc1ncc([N+](=O)[O-])s1`: 3.65% (inactive). In the case of `Cc1c(NC(=O)CSc2cccc3cccnc23)c(=O)n(-c2ccccc2)n1C`, the inhibition was 25.1% (active). Regarding `CCOC(=O)N1CCC(=NNC(N)=O)CC1`, the inhibition is -14.6% (inactive). As to `OCCN(Cc1ccccc1)Cc1ccc(Cl)cc1`, the inhibition was -28.2% (inactive). Turning to `Cc1ccc(S(=O)(=O)N(CC(=O)N2CCc3ccccc3C2)c2cccc(Cl)c2)cc1`, the inhibition was -23.4% (inactive). The same measure for `O=C(Nc1ccc(C2CC2(Cl)Cl)cc1)c1cccc([N+](=O)[O-])c1` (stereo unspecified): 46.7% (active); for `O=S(=O)(c1ccc(Cl)s1)N1CCC2(CC1)OCCO2`: -9.61% (inactive).

On to `COc1ccc(NC2CCCN(C(=O)c3ccncc3)C2)cc1` (stereo unspecified), for which the inhibition was -8.33% (inactive). As for `Cc1nn(C(C)C(=O)N2CCOCC2)c(=O)c2nn(-c3ccccc3)c(C)c12` (stereo unspecified), the inhibition is -7.21% (inactive). The same measure for `Fc1ccccc1COc1cccc2cccnc12`: -22.9% (inactive). In the case of `CCc1cc2c(=O)c(-c3ccon3)c(N)oc2cc1OC`, the inhibition was -10.2% (inactive). As for `COc1cc(F)c(C2=CC(=O)CC(C)(C)C2)cc1F`, the inhibition is -13.2% (inactive). For the compound `COc1cc(NC(=O)CSc2nnc3ccc(-c4ccncc4)nn23)cc(OC)c1`, the inhibition is -9.28% (inactive). With `C=CCSc1nsc(NC(=O)Nc2cccc(C(C)=O)c2)n1` the figure was 46.6% (active).
